Measured values of several laboratories.
Protocols differ between the studies behind these lines.
VIPR1: Vasoactive intestinal polypeptide receptor 1 (VIPR1, Homo sapiens, UniProt P32241)
SULT1B1: Sulfotransferase 1B1 (SULT1B1, Homo sapiens, UniProt O43704)

Structure (SMILES) | target | test | test system | conditions | quantity | value
O=C(Nc1cccnn1)N1CCN([C@@H]2CCOc3cc(C(F)(F)F)ccc32)CC1 | VIPR1 | cell-free assay | – | 20 µM | inhibition | -11%
Nc1ncc(-c2nc(N3CCOCC3)nc(N3CCOCC3)n2)c(C(F)F)n1 | Uncharacterized serine/threonine-protein kinase SBK3 (SBK3, Homo sapiens, UniProt P0C264) | binding, competition with immobilised ligand | – | 10 µM | remaining binding | 85%
O=[N+]([O-])c1cc[n+]([O-])c2ccccc12 | TcPGFS (Trypanosoma cruzi, UniProt Q8I6L9) | enzyme activity, inhibitor | – | 200 µM | remaining activity | 76%
O=C(Nc1cccnc1)N1CCC(Cc2cccc(Oc3ccc(C(F)(F)F)cn3)c2)CC1 | Fatty-acid amide hydrolase 1 (Faah, Rattus norvegicus, UniProt P97612) | enzyme activity, inhibitor | – | – | kinact/KI | 3900 M⁻¹ s⁻¹
COc1ncccc1-c1cnn2ccc(N3CCN(C(=O)OC(C)C)CC3)nc12 | Bone morphogenetic protein receptor type-1B (BMPR1B, Homo sapiens, UniProt O00238) | binding, competition with immobilised ligand | – | 1 µM | remaining binding | 100%
N=C(N)c1ccc2cc(OC(=O)c3ccc(N=C(N)N)cc3)ccc2c1 | Cathepsin S (CTSS, Homo sapiens, UniProt P25774) | enzyme activity, inhibitor | – | 10 µM | inhibition | 8%
CCN(CC)CCCC[C@H](NC(=O)[C@H](CC(C)C)NC(=O)[C@H](C)NC(=O)[C@H](Cc1ccccc1)NC(=O)c1ccc(C(C)(C)C)cc1)C(=O)N[C@@H](CO)C(=O)OC | VIPR1 | ligand displacement, radioligand | – | 10 µM | remaining binding | 110%
Oc1c(Br)cc(Br)cc1Oc1ccc(Br)cc1Br | SULT1B1 | enzyme activity, substrate | – | – | Km | 0.172 µM
Cc1nn(C)cc1-c1nc2c(N3CCN(Cc4ccc(Cl)cc4)CC3)c(Cl)cnc2[nH]1 | Wee1-like protein kinase 2 (WEE2, Homo sapiens, UniProt P0C1S8) | binding, competition with immobilised ligand | – | 1 µM | remaining binding | 99%
CN1CCN(c2cc(-c3ccncc3)c(-c3ccc4ccccc4c3)nn2)CC1 | Prokineticin receptor 1 (PROKR1, Homo sapiens, UniProt Q8TCW9) | calcium signal, agonist | PK-1 | 12.5 µM | activation | -0.3%
COc1cc(Br)cc(Br)c1Oc1cc(Br)cc(Br)c1O | SULT1B1 | enzyme activity, substrate | – | – | Km | 24.9 µM
CN(C)C(=O)COC(=O)Cc1ccc(OC(=O)c2ccc(NC(=N)N)cc2)cc1 | Dipeptidyl peptidase 3 (DPP3, Homo sapiens, UniProt Q9NY33) | enzyme activity, inhibitor | – | 10 µM | inhibition | 8%
